Sampled rows, rich in hits. Any-hit rate of the full collection: about 4.7%.
ADAM10 inh: inhibits human ADAM10; inhibition, % at 7 µM; O14672; AID 720582; 0.62% of 370,000 active; recombinant ADAM10, EDANS/DABCYL FRET peptide cleavage, 3 h;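 active = inhibition above a per-campaign cutoff equal to the mean of compounds falling between control-based bounds plus 3 SD, cut at about 20% in these data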;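 note: 0% = DMSO wells while the 100% control is not disclosed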
Target sequence (O14672 214-748 limits assumed): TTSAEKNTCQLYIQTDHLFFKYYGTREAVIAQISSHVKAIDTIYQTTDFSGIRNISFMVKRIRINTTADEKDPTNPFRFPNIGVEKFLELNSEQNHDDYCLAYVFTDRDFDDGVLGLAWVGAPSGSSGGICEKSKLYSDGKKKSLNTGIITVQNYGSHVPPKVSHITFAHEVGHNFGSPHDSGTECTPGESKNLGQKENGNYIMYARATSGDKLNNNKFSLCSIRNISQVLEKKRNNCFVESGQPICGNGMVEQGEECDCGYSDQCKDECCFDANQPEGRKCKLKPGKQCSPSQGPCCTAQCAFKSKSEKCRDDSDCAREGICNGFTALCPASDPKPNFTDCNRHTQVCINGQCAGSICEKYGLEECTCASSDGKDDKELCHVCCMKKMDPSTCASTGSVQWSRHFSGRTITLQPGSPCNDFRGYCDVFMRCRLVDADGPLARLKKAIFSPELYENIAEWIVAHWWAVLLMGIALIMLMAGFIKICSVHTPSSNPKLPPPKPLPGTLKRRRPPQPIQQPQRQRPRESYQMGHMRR
MT1-MMP act inh: blocks activation of human MT1-MMP. HT1080 RFP-PRO-GFP cells, GFP/RFP ratio fluorescence, overnight; percent of plate control window, DMSO zero. 0.061% of 360,000 active. GFP/RFP ratio change, % at 20 µM;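 active = GFP/RFP ratio change of at least 30% with cell ATP level not reduced by more than half and red fluorescence within 50% of control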
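Test system: HT1080 RFP-PRO-GFP cells; Benchmarks: DMSO and RFP-L50D-GFP cell wells; Timing: cells overnight before dosing, compound overnight, 37 °C, 5% CO2; Compound: one 20 µM compound dose with 1% DMSO; Read-out: GFP/RFP fluorescence ratio.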
SKN-1 inh: inhibitors of C. elegans SKN-1; 0.49% of 360,000 active; C. elegans VP596 Pgst-4::GFP/RFP ratio, acrylamide-induced, 24 h; inhibition, % at 21.8 µM; AID 624304;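 active = interference check ratio from 0.5 to 1.5 plus GFP to RFP signal ratio inhibition reaching or exceeding a fixed threshold, cut at about 30% in these data, passing the limit was not always enough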
NR3A LBD binder: modulates the human NR3A ligand-binding domain | Tm shift relative to glycine control, % at 25 µM | 2.5% of 340,000 active | NR3A LBD differential scanning fluorimetry, Tm shift; 0% = protein alone, 100% = glycine-bound protein;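 active = melting temperature shift of at least 10% of the positive control shift, at one fixed dose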
MPTP inh: inhibitors of mitochondrial permeability transition pore; inhibition, % at 10 µM; isolated mouse mitochondria, Ca2+ swelling absorbance, 30 min; AID 602449; 1.4% of 360,000 active;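 active = inhibition of 50% or more, scaled per plate between neutral and stimulator controls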;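 note: 0% = DMSO wells given calcium and 100% = 1 mM EGTA wells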
ADAM17 inh: ADAM17 inhibition, QFRET primary screen. recombinant ADAM17, EDANS/DABCYL FRET peptide cleavage. AID 720648. 0.83% of 370,000 active. inhibition, % at 6.95 µM;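 active = inhibition above the mean of compounds lying between control limits plus 3 SD, set per campaign, cut at about 8.5% in these data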;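 note: 0% = DMSO-only wells as the low control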
ADAM10 confirm: human ADAM10 inhibition, confirmation. shares compounds with ADAM10 inh. ADAM10 QFRET peptide cleavage, EDANS fluorescence. inhibition, % at 6.95 µM. 1% of 2,100 active. AID 743208;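 active = inhibition above about 20% chosen separately for each screening run, limit read from the data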;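 note: 0% = DMSO wells and 100% = marimastat wells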
ADAM17 ctr: ADAM17 inhibition, counter-screen for ADAM10 exosite hits; ADAM17 QFRET peptide cleavage, EDANS fluorescence; shares compounds with ADAM10 inh; inhibition, % at 6.95 µM; AID 743214; 0.5% of 2,100 active;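 active = mean triplicate inhibition above the solvent-only control wells' mean plus 3 SD, cut at about 12% in these data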;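 note: 0% = DMSO wells and 100% = marimastat wells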
ADAM10 counter: counter-screen for ADAM17 exosite inhibitors: inhibitors of human ADAM10. shares compounds with ADAM17 inh. recombinant ADAM10, EDANS/DABCYL FRET peptide cleavage, 3 h. inhibition, % at 6.95 µM. 47% of 2,900 active. AID 743256;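 active = mean inhibition over the triplicate runs exceeds the activity threshold set in the earlier primary screen, cut at about 20% in these data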;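 note: 0% = DMSO wells and 100% = marimastat wells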
ADAM17 confirm: human ADAM17 inhibition, confirmation | shares compounds with ADAM17 inh | recombinant ADAM17, EDANS/DABCYL QFRET peptide cleavage | inhibition, % at 6.95 µM | 65% of 2,900 active;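 active = mean inhibition across replicates above the hit cutoff set in the primary screen, cut at about 8.5% in these data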;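 note: 0% = DMSO wells and 100% = marimastat wells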
* marks the source's active call; other numbers are inactive results.

`COC(=O)C1=C(c2ccccc2OCc2ccccc2)C[C@@H]2CC[C@H]1N2C(=O)NCc1ccc(N(C)C)cc1` gave ADAM10 inh 13.9, MT1-MMP act inh -1.3, SKN-1 inh 15.5, NR3A LBD binder -1.4, MPTP inh 0.2 and ADAM17 inh 4.7.
`C[N+](C)(C)CC1CCCC(C[N+](C)(C)C)C1=O` (configuration not stated) gave ADAM10 inh -8.2, MT1-MMP act inh -2.7, SKN-1 inh 14.8, NR3A LBD binder -0.3, MPTP inh -0.9 and ADAM17 inh -5.7.
Screening COC(=O)C1=C(c2cccc(OCc3ccccc3)c2)C[C@@H]2CC[C@H]1N2C(=O)NCCOc1ccc(OC)cc1 returned ADAM10 inh 25.8*, MT1-MMP act inh -1.4, SKN-1 inh 16.9, NR3A LBD binder -2.7, MPTP inh -2.6, ADAM17 inh 10.2*, ADAM10 confirm 6.5, ADAM17 ctr 1.8, ADAM10 counter 19.3 and ADAM17 confirm 13.8*.
N=C1c2ccccc2CN1NC(=O)c1ccco1 was read as ADAM10 inh -1.8, MT1-MMP act inh -2.6, SKN-1 inh 25.7, NR3A LBD binder 0.7, MPTP inh 1.3 and ADAM17 inh -5.2.
`Cc1cccc(N=C2c3cc([N+](=O)[O-])ccc3-c3c2cc([N+](=O)[O-])cc3[N+](=O)[O-])c1` gave ADAM10 inh -8.3, MT1-MMP act inh 14.8, SKN-1 inh -10.3, NR3A LBD binder -0.9, MPTP inh 3.5 and ADAM17 inh -2.8.
For Nc1ccc(N2CCN(Cc3ccccc3Cl)CC2)c(Cl)c1 the results were ADAM10 inh 21.6*, MT1-MMP act inh 6.6, SKN-1 inh 15.6, NR3A LBD binder 3.9, MPTP inh -2.2, ADAM17 inh 2.6, ADAM10 confirm 3.2 and ADAM17 ctr 1.1.
`COC(=O)C1=C(c2ccc(F)cc2OCc2ccccc2)C[C@@H]2CC[C@H]1N2C(=O)NCc1cccc(C(F)(F)F)c1` gave ADAM10 inh 23.8*, MT1-MMP act inh -8.6, SKN-1 inh 2.8, NR3A LBD binder 3.1, MPTP inh -0.1, ADAM17 inh 15.6*, ADAM10 confirm 7.2, ADAM17 ctr 2.1, ADAM10 counter 19.2 and ADAM17 confirm 13.0*.
COC(=O)C1=C(c2ccc(F)cc2OCc2ccccc2)C[C@@H]2CC[C@H]1N2C(=O)NCCc1ccc(F)cc1 was read as ADAM10 inh 26.6*, MT1-MMP act inh -12.0, SKN-1 inh -11.3, NR3A LBD binder -2.2, MPTP inh -0.8, ADAM17 inh 10.7*, ADAM10 confirm 9.4, ADAM17 ctr 2.5, ADAM10 counter 28.8* and ADAM17 confirm 13.5*.
For COC(=O)C1=C(c2ccc(F)cc2OCc2ccccc2)C[C@@H]2CC[C@H]1N2C(=O)NCc1ccc(N(C)C)cc1 the results were ADAM10 inh 19.9*, MT1-MMP act inh 1.2, SKN-1 inh -6.0, NR3A LBD binder -3.4, MPTP inh 0.5, ADAM17 inh 9.7*, ADAM10 confirm 6.6, ADAM17 ctr 3.2, ADAM10 counter 14.0 and ADAM17 confirm 7.5.
CCCCC(CC)COCCCN=Cc1c(O)[nH]c(=S)[nH]c1=O (configuration not stated) was read as ADAM10 inh -0.6, MT1-MMP act inh -3.5, SKN-1 inh 34.6, NR3A LBD binder -2.2, MPTP inh 7.5 and ADAM17 inh -1.6.

Screening results: PubChem BioAssay, several laboratories
